A1 inh – inhibitors of the anti-apoptotic protein A1, read as caspase activation; hit rate 0.066% among 330,000; caspase activation, % (test concentration not listed); MEF A1-2A-BIM cells, Caspase-Glo 3/7 luminescence, 3 h; percent of clofoctol response, vehicle zero;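 active = over half of replicate activation scores above 10%, or exactly half above 10 with the replicate mean above 10; inconclusive = replicate mean below 10 yet half the replicates above 10; inactive = over half of replicates below 10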
MC4R ag barr – human MC4R agonism via beta-arrestin; P32245; activation, % at 8.9 µM; hit rate 0.98% among 360,000; U2OS MC4R beta-arrestin complementation, luminescence; percent of melanotan II response, DMSO zero;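 active = activation above a per-plate cutoff, the mean activation of sample wells on that plate plus 3 SD, cut at about 8% in these data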
Target sequence (P32245 whole entry, looked up): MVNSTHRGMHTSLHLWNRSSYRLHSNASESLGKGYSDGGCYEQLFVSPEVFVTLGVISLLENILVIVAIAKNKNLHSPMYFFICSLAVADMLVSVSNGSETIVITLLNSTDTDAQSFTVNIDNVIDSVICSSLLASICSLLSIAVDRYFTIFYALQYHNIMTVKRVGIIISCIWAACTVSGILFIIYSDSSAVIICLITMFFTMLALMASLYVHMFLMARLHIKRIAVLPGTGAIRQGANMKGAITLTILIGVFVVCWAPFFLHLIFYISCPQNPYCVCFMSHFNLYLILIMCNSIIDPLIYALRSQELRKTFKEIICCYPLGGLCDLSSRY
Granule exo inh – lytic granule exocytosis inhibition | inhibition, % at 10 µM | TALL-104 LAMP-1 surface exposure, flow cytometry; cells stimulated with thapsigargin and PMA | hit rate 0.66% among 360,000;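 active = inhibition above about 55%, limit read from the data; inconclusive = no clear call, values can overlap the other calls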
MC4R antagonist – blocks human MC4R cAMP signaling | P32245 | MC4R-expressing cells, MTII-stimulated cAMP, LANCE TR-FRET | inhibition, % at 6.5 µM | hit rate 0.48% among 360,000;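 active = inhibition above its plate's cutoff, the mean of tested wells on that plate plus 3 SD, cut at about 29% in these data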;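 also: 0% = Melanotan II alone and 100% = Melanotan II plus saturating MCL0020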
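system = U2OS cells with stable human MC4R expression | also added = Melanotan II challenge after compound preincubation | dosing = one concentration, 6.5 µM nominal | incubation = compound 30 min, challenge 1 h, detection 1 h | measured by = TR-FRET with Eu-cAMP and labeled anti-cAMP, 671 nm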
sPLA2-III inh – Blocks human group III sPLA2 activity. hit rate 0.56% among 370,000. Q9NZ20. AID 743126. inhibition, % at 12.2 µM. QFRET BODIPY PC-A2 liposome hydrolysis, fluorescence;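 active = inhibition above mean plus 3 SD of compounds lying within the high and low control bounds, cut at about 19% in these data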;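 also: 0% = median of test compound wells and 100% = no enzyme DMSO wells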
NTR1 agonist – agonists of human neurotensin receptor NTR1. hit rate 0.17% among 330,000. NTR1-U2OS beta-arrestin-GFP spot imaging, agonist mode. activation, % at 20 µM. P30989;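 active = activation at or above 40% of the spot to cytoplasm intensity ratio, with at least 20 cells analyzed; inconclusive = wells under 20 cells, flagged as cytotoxic or low count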;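 also: 0% = DMSO without peptide and 100% = 100 nM NTR1 peptide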
* marks the source's active call; other numbers are inactive results; ? = inconclusive; / = no result given; ! = a repeat was not active. Sampled rows, rich in hits. Any-hit rate of the full collection: about 2.5%.

SMILES	A1 inh	MC4R ag barr	Granule exo inh	MC4R antagonist	sPLA2-III inh	NTR1 agonist
CC(Nc1nc(-c2ccncc2)nc2ccccc12)c1ccccc1 (stereo not given)	1	-2	31	7	-12	8
O=C(COC(=O)c1ccccc1)Nc1cc(S(=O)(=O)N2CCCCCC2)ccc1Cl	1	8.8*	0	7	3	5
O=C1c2cccc(NCCNCCO)c2C(=O)c2cccc(NCCNCCO)c21	/	-2	-17	-27	30*	/
COc1ccc(N2C(=O)CC(Sc3n[nH]c(-c4cccc(C)c4)n3)C2=O)cc1 (stereo not given)	1	1	95*	6	-26	1
COc1ccccc1NC(=S)NNC(=O)c1ccc(O)cc1	-1	-1	13	1	9	-4
COc1ccc(/C=N\NC(=O)Cc2cccn2C)cc1OCc1ccccc1	/	/	/	/	-15	/
Cc1cccc(N(Cc2ccccc2)C(=O)CCl)c1	/	22*	-3	25	8	/
c1cncc(-c2nc(NCc3cccs3)c3ccccc3n2)c1	-1	-2	8	-1	-11	3
O=C(CSc1ccccn1)Nc1cccc(NC(=O)CSc2ccccn2)n1	0	9.1*	6	-1	1	-1
O=C(NCc1ccncc1)c1cc(C(=O)C2CC2)c[nH]1	1	-2	4	1	5	0
CC(C)N1Cc2nnn(Cc3ccccc3)c2-c2cc(F)ccc2S1(=O)=O	/	/	/	/	-1	/
Cc1cc2oc(C(=O)Nc3ccc(S(N)(=O)=O)cc3)c(C)c2cc1Cl	0	8.4*	0	-2	0	-2
O=C(NCC(c1ccco1)N1CCN(c2ccc(F)cc2)CC1)OCc1ccccc1 (stereo not given)	-3	8.3*	2	5	-7	0
O=C(N1CCOCC1)N1CC[C@H]2[C@H](CCCN2Cc2cc(F)cc(F)c2)C1	/	/	/	/	8	/
Cn1c(Cc2cccs2)nnc1SCC(=O)Nc1ccc2c(c1)OCCO2	/	/	/	/	1	/
O=C(CCN1C(=O)/C(=C\c2cccc(Br)c2)SC1=S)NCCCN1CCOCC1	0	0	75*	-6	-12	0
COc1ccccc1NC(=O)c1nc(S(=O)(=O)Cc2ccccc2)ncc1Cl	0	-7	48	5	3	11
Cc1cc(Br)cn2c(Cc3cccc(Cl)c3)c(C3CCCCC3)nc12	/	/	/	/	-3	/
Cc1ccc2c(c1)C(=C(C#N)C#N)C(=O)N2CCN1CCCCC1	1	-3	56*	-3	-1	2
COc1cc(/C=C(/C#N)C(=O)NCCc2c[nH]c3ccccc23)ccc1OCc1ccccc1F	9.4*	3	4	17	-2	0
CN(CC(=O)NNC(=O)CNC(=O)c1cccs1)S(=O)(=O)c1ccc(Cl)cc1	0	2	-2	1	3	2
O=C(Nc1nc2ccccc2[nH]1)c1ccc(Br)o1	-6	1	1	13	35*	-2
NC1=NC[C@H](CC2CCCCC2)N1CCc1cc(C(F)(F)F)cc(C(F)(F)F)c1	1	9.3*	-6	10	3	6
CCc1nc2ccccc2n1CC(O)COc1ccc(NC(C)=O)cc1 (stereo not given)	-1	-1	0	15	3	-2
C#CCOCCOCCOCCNc1nc(N2CCOCC2)nc(N2CCN(C(=O)[C@H](CCC(=O)O)n3cc(C(N)CO)nn3)CC2)n1 (stereo not given in full)	/	/	/	/	19	/
O=C(Nc1ccc(-c2nc3cc(NC(=O)c4cccs4)ccc3o2)cc1)c1cccs1	17*	1	9	-1	9	2
CC(C)(C)c1ccc(-c2nnc3n2N=C(c2ccc4ccccc4c2)CS3)cc1	/	/	/	/	15	/
C/C(=N\OCc1nc2ccccc2c(=O)n1/N=C/c1cc([N+](=O)[O-])ccc1O)c1ccccc1	0	-3	-3	7	-8	10
